Experimental data as given in ChEMBL document CHEMBL1134841, “Antimalarial alkoxylated and hydroxylated chalcones [corrected]: structure-activity relationship analysis” (J Med Chem, 2001).

Experiments:
Plasmodium falciparum = experiment: Inhibition of [3H]hypoxanthine incorporation in Plasmodium falciparum K1; assay type: functional, organism-based
How it was run: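 K1 (chloroquine-resistant) parasites cultured in RPMI-1640 with 5% sodium bicarbonate and 10% type O human serum. DMSO stocks were serially diluted 10-fold in medium, covering a 10^6-fold range. Infected erythrocytes at 1–2% parasitemia and 1.5% hematocrit were incubated at 37 °C in a candle jar for 24 h. [3H]hypoxanthine was then added for a further 24 h, cells harvested and scintillation counted. IC50 from nonlinear logistic fit versus untreated control.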

Mus musculus [1] = experiment: Ratio of average life span of compound-treated mice (100 mg/kg, ip, 3 days) to that of mice receiving DMSO (T/C-untreated); assay type: functional
How it was run: (§1)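 Swiss albino mice (male, 4 weeks, ~25 g) inoculated ip with 10^7 P. berghei ANKA parasitized erythrocytes (day 0). Test compound 100 mg/kg/day ip in DMSO, days 1–3, three mice per compound. Control infected groups: DMSO or 4'-butoxy-2,4-dimethoxychalcone (100 mg/kg in DMSO, ip, days 1–3), or chloroquine (52 mg/kg ip in 0.5% Tween buffer pH 7.4, day 1). Survival followed; ratio of mean life spans.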

Mus musculus [2] = experiment: Ratio of average life span of compound-treated mice (100 mg/kg, ip, 3 days) to that of mice treated with 4''-butoxy-2,4-dimethoxychalcone (comp.41); assay type: functional; how it was run: as §1
[3] = Ratio of average life span of compound-treated mice (100 mg/kg, ip, 3 days) to that of mice treated with chloroquine (T/C-CQ); assay type: functional; how it was run: as §1

Row | Compound | IC50 (Plasmodium falciparum; Plasmodium falciparum, 48 h) [µM] | other results
1 | O=C(/C=C/c1ccc(Cl)cc1)c1ccc(O)cc1 | 38 | 
2 | COc1ccc(C(=O)/C=C/c2ccc(O)cc2)cc1 | 7 | T/C untreated (Mus musculus [1]): 1.41; T/C 41 (Mus musculus [2]): 1.47; T/C-CQ [3]: 0.7
3 | COc1ccc(C(=O)/C=C/c2ccc(Cl)cc2Cl)cc1 | 16 | 
4 | CCOc1ccc(C(=O)/C=C/c2ccc(C)cc2)cc1 | 38 | 
5 | O=C(/C=C/c1ccc([N+](=O)[O-])cc1)c1ccc(O)cc1 | 20.4 | 
6 | COc1ccc(/C=C/C(=O)c2ccc(O)cc2O)c(OC)c1 | 56.4 | 
7 | CCOc1ccc(C(=O)/C=C/c2ccc(OC)cc2)cc1 | 33 | 
8 | O=C(/C=C/c1cnc2ccccc2c1)c1ccc(O)cc1 | 41 | 
9 | COc1ccc(C(=O)/C=C/c2ccc(F)cc2)c(OC)c1 | 322 | 
10 | COc1ccc(C(=O)/C=C/c2cnc3ccccc3c2)cc1 | 4.8 | T/C untreated (Mus musculus [1]): 0.98; T/C 41 (Mus musculus [2]): 1.03; T/C-CQ [3]: 0.49
11 | O=C(/C=C/c1ccc2ccccc2c1)c1ccc(O)cc1 | 27.5 | 
12 | CCOc1ccc(C(=O)/C=C/c2ccnc3ccccc23)cc1 | 100 | 
13 | O=C(/C=C/c1ccc(F)cc1F)c1ccc(O)cc1O | 16 | T/C untreated (Mus musculus [1]): 1.73; T/C 41 (Mus musculus [2]): 1.78; T/C-CQ [3]: 1.23
14 | COc1ccc(C(=O)/C=C/c2ccc(Cl)cc2Cl)c(OC)c1 | 18.8 | 
15 | COc1ccc(C(=O)/C=C/c2ccccc2)c(OC)c1 | 55.5 | 
16 | O=C(/C=C/c1ccc(Cl)cc1Cl)c1ccc(O)cc1O | 68.5 | T/C untreated (Mus musculus [1]): 1.32; T/C 41 (Mus musculus [2]): 1.36; T/C-CQ [3]: 0.94
17 | COc1ccc(C(=O)/C=C/c2ccc(F)cc2)cc1 | 14.4 | T/C untreated (Mus musculus [1]): 2.2; T/C 41 (Mus musculus [2]): 1.83; T/C-CQ [3]: 1.22
18 | COc1ccc(/C=C/C(=O)c2ccc(O)cc2)cc1 | 32.2 | 
19 | COc1ccc(C(=O)/C=C/c2ccc(C)cc2)cc1 | 70 | 
20 | COc1ccc(C(=O)/C=C/c2ccc(Cl)c(Cl)c2)c(OC)c1 | 298 | 
21 | O=C(/C=C/c1ccc(C(F)(F)F)cc1)c1ccc(O)cc1 | 30.4 | 
22 | COc1ccc(/C=C/C(=O)c2ccc(OC)cc2OC)cc1 [METOCHALCONE] | 128 | 
23 | COc1ccc(C(=O)/C=C/c2ccc(C(F)(F)F)cc2)c(OC)c1 | 5.9 | T/C untreated (Mus musculus [1]): 1.67; T/C 41 (Mus musculus [2]): 1.67; T/C-CQ [3]: 0.84
24 | COc1ccc(C(=O)/C=C/c2ccc(C)cc2)c(OC)c1OC | 25.6 | 
25 | COc1ccc(C(=O)/C=C/c2ccc(Cl)cc2)c(OC)c1OC | 14.5 | 
26 | CN(C)c1ccc(/C=C/C(=O)c2ccc(O)cc2)cc1 | 17.7 | T/C untreated (Mus musculus [1]): 0.94; T/C 41 (Mus musculus [2]): 0.99; T/C-CQ [3]: 0.47
27 | CCOc1ccc(C(=O)/C=C/c2ccc(C#N)cc2)cc1 | 540 | 

Row | Compound | IC50 (Plasmodium falciparum; Plasmodium falciparum, 48 h) [µM] | other results
28 | COc1ccc(C(=O)/C=C/c2cccc(Cl)c2)c(OC)c1OC | 24.4 | 
29 | O=C(/C=C/c1ccc(C(F)(F)F)cc1)c1ccc(O)cc1O | 26.5 | 
30 | CCCCc1ccc(/C=C/C(=O)c2ccc(O)cc2)cc1 | 20.9 | 
31 | CCOc1ccc(C(=O)/C=C/c2ccc(OC)cc2OC)cc1 | 30 | 
32 | O=C(/C=C/c1ccc(Cl)cc1Cl)c1ccc(O)cc1 | 24.5 | 
33 | O=C(/C=C/c1ccccc1Cl)c1ccc(O)cc1 | 61.7 | 
34 | O=C(/C=C/c1ccc(F)cc1)c1ccc(O)cc1 | 21.7 | 
35 | O=C(/C=C/c1cccc(Cl)c1)c1ccc(O)cc1 | 33.1 | 
36 | CCOc1ccc(C(=O)/C=C/c2ccc([N+](=O)[O-])cc2)cc1 | 39 | 
37 | COc1ccc(C(=O)/C=C/c2ccc(C(F)(F)F)cc2)c(OC)c1OC | 3 | T/C untreated (Mus musculus [1]): 1.46; T/C 41 (Mus musculus [2]): 1.46; T/C-CQ [3]: 0.74
38 | Cc1cccc(/C=C/C(=O)c2ccc(O)cc2)c1 | 25.8 | 
39 | COc1ccc(C(=O)/C=C/c2ccc(C)cc2)c(OC)c1 | 93.8 | 
40 | COc1ccc(C(=O)/C=C/c2cnc3ccccc3c2)c(OC)c1OC | 2 | T/C untreated (Mus musculus [1]): 1.91; T/C 41 (Mus musculus [2]): 1.91; T/C-CQ [3]: 0.96
41 | O=C(/C=C/c1ccc(Cl)c(Cl)c1)c1ccc(O)cc1 | 18.4 | T/C untreated (Mus musculus [1]): 1.28; T/C 41 (Mus musculus [2]): 0.81; T/C-CQ [3]: 0.71
42 | O=C(/C=C/c1ccccc1)c1ccc(O)cc1 [4'-HYDROXYCHALCONE] | 29.6 | 
43 | O=C(/C=C/c1ccnc2ccccc12)c1ccc(O)cc1O | 92.8 | 
44 | CCOc1ccc(C(=O)/C=C/c2ccc(Cl)cc2Cl)cc1 | 96 | 
45 | CCOc1ccc(C(=O)/C=C/c2ccc(F)cc2)cc1 | 24.1 | 
46 | O=C(/C=C/c1ccncc1)c1ccc(O)cc1O | 122 | 
47 | COc1ccc(C(=O)/C=C/c2ccc(C(F)(F)F)cc2)cc1 | 19 | 
48 | O=C(/C=C/c1ccccn1)c1ccc(O)cc1O | 19.7 | T/C untreated (Mus musculus [1]): 1.47; T/C 41 (Mus musculus [2]): 0.93; T/C-CQ [3]: 0.81
49 | CCOc1ccc(C(=O)/C=C/c2ccc(C(F)(F)F)cc2)cc1 | 24 | 
50 | COc1ccc(C(=O)/C=C/c2ccc(F)cc2Cl)c(OC)c1 | 600 | 
51 | COc1ccc(C(=O)/C=C/c2cccc3ccccc23)c(OC)c1 | 320 | 
52 | CCOc1ccc(C(=O)/C=C/c2cnc3ccccc3c2)cc1 | 24.9 | 
53 | CCOc1ccc(C(=O)/C=C/c2ccccc2)cc1 | 43 | 
54 | COc1ccc(C(=O)/C=C/c2ccc(Br)cc2)c(OC)c1 | 542 | 

Row | Compound | IC50 (Plasmodium falciparum; Plasmodium falciparum, 48 h) [µM] | other results
55 | Cc1ccc(/C=C/C(=O)c2ccc(O)cc2)cc1 | 25.4 | 
56 | COc1ccc(C(=O)/C=C/c2ccccc2Cl)c(OC)c1OC | 41.5 | 
57 | CCOc1ccc(C(=O)/C=C/c2ccc(F)cc2F)cc1 | 28.1 | 
58 | COc1ccc(C(=O)/C=C/c2ccnc3ccccc23)cc1 | 43 | 
59 | COc1ccc(C(=O)/C=C/c2ccc([N+](=O)[O-])cc2)c(OC)c1OC | 22.5 | 
60 | COc1ccc(/C=C/C(=O)c2ccc(OC)c(OC)c2OC)cc1 | 25 | 
61 | COc1ccc(C(=O)/C=C/c2ccc(F)cc2F)cc1 | 26.8 | 
62 | CCCCOc1ccc(C(=O)/C=C/c2ccc(OC)cc2OC)cc1 | 108 | T/C untreated (Mus musculus [1]): 1.08; T/C-CQ [3]: 0.57
63 | COc1ccc(C(=O)/C=C/c2ccc(F)cc2F)c(OC)c1OC | 18.5 | 
64 | O=C(/C=C/c1cccc2ccccc12)c1ccc(O)cc1O | 24.8 | 
65 | CCOc1ccc(C(=O)/C=C/c2ccc(N(C)C)cc2)cc1 | 30 | 
66 | COc1ccc(C(=O)/C=C/c2ccnc3ccccc23)c(OC)c1 | 27 | 
67 | COc1ccc(C(=O)/C=C/c2ccc(N(C)C)cc2)c(OC)c1OC | 18 | 
68 | CCc1ccc(/C=C/C(=O)c2ccc(OC)c(OC)c2OC)cc1 | 16.5 | 
69 | O=C(/C=C/c1cccc2ccccc12)c1ccc(O)cc1 | 39.9 | 
70 | COc1ccc(C(=O)/C=C/c2ccc([N+](=O)[O-])cc2)c(OC)c1 (stereo in doubt; 115) |  | IC50 (Plasmodium falciparum): 100 µM
71 | COc1ccc(C(=O)/C=C/c2ccc(-c3ccccc3)cc2)c(OC)c1OC | 26.2 | 
72 | COc1ccc(C(=O)/C=C/c2ccc(N(C)C)cc2)c(OC)c1 (stereo in doubt; 103) |  | IC50 (Plasmodium falciparum): 55.3 µM
73 | CCN(CC)CCCC(C)Nc1ccnc2cc(Cl)ccc12 (stereo unspecified) [CHLOROQUINE] |  | T/C untreated (Mus musculus [1]): 1.81; T/C 41 (Mus musculus [2]): 1.71
74 | COc1ccc(C(=O)/C=C/c2ccc([N+](=O)[O-])cc2)c(OC)c1 (stereo in doubt; 109) |  | IC50 (Plasmodium falciparum): 415 µM
75 | COc1ccc(/C=C/C(=O)c2ccc(OC)cc2)cc1 [4,4'-DIMETHOXYCHALCONE] | 21.7 | 
76 | COc1ccc(C(=O)/C=C/c2ccccc2)c(OC)c1OC | 15.8 | 
77 | COc1ccc(C(=O)/C=C/c2ccc(Cl)cc2)c(OC)c1 | 342 | 
78 | COc1ccc(/C=C/C(=O)c2ccc(OC)c(OC)c2OC)c(OC)c1 | 16.5 | 
79 | O=C(/C=C/c1ccnc2ccccc12)c1ccc(O)cc1 | 51 | 
80 | COc1ccc(C(=O)/C=C/c2ccnc3ccccc23)c(OC)c1OC | 60 | 
